# Measurements published in ChEMBL document CHEMBL5303300, “EUbOPEN Chemogenomics Library - Multiplex” (2023).
# “And” between values parts separate entries of the source, which are not always exact repeats. Identical values can stand only once.
# Columns and labels:
# Assay type in all cases: toxicity, cell-based
# U2OS = test: Multiplex assay against U2OS; details: human, number of replicates 2
# Procedure, shortened: (§1)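 Live cells were stained at seeding with Hoechst33342, BioTracker Green Microtubule Cytoskeleton Dye, MitoTracker Red and Annexin V Alexa Fluor 680. Following compound addition, they were imaged on a CQ1 microscope at 37°C and 5% CO2 and gated by CellPathfinder machine learning into Hoechst high-intensity objects or normal cells, with normal cells split into healthy, pyknosed or fragmented nuclei and pyknosed cells into mitotic or apoptotic. Tubulin, mitochondrial-mass and membrane-permeability phenotypes are per cents of healthy-nucleus cells.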
# Fibroblast = test: Multiplex assay against human fibroblast; details: number of replicates 2; procedure, shortened: as §1
# HEK-293T = test: Multiplex assay against HEK293T; details: human, number of replicates 2; procedure, shortened: as §1
# [1] = 12 h, 1 µM, compound concentration 1 uM
# [2] = 12 h, 10 µM, compound concentration 10 uM
# [3] = 24 h, 1 µM, compound concentration 1 uM
# [4] = 24 h, 10 µM, compound concentration 10 uM
# [5] = 48 h, 1 µM, compound concentration 1 uM
# [6] = 48 h, 10 µM, compound concentration 10 uM
compound,measurement,setting,value
COc1ccncc1C(=O)NC(=O)Nc1ccc(-c2ccccc2)c(C(F)(F)F)c1,Population Apoptotic (%),U2OS; [1],33% and 36%
same,Population Healthy Nuclei (%),U2OS; [1],65% and 86%
same,Population Hoechst High Intensity Objects (%),U2OS; [1],0%
same,Population Membrane Permeable-Phenotype (%),U2OS; [1],0% and 1%
same,Population Mitochondria Different-Phenotype (%),U2OS; [1],0% and 1%
same,Population Mitotic Cells (%),U2OS; [1],66% and 63%
same,Population Normal (%),U2OS; [1],100%
same,Population Pyknosed Nuclei (%),U2OS; [1],11% and 9%
same,Population Tubulin-Different-Phenotype (%),U2OS; [1],58% and 88%
same,Population Apoptotic (%),U2OS; [2],25% and 33%
same,Population Fragmented Nuclei (%),U2OS; [2],8% and 2%
same,Population Healthy Nuclei (%),U2OS; [2],75% and 88%
same,Population Hoechst High Intensity Objects (%),U2OS; [2],0%
same,Population Membrane Permeable-Phenotype (%),U2OS; [2],2% and 1%
same,Population Mitochondria Different-Phenotype (%),U2OS; [2],2% and 1%
same,Population Mitotic Cells (%),U2OS; [2],75% and 66%
same,Population Normal (%),U2OS; [2],100%
same,Population Pyknosed Nuclei (%),U2OS; [2],16% and 9%
same,Population Tubulin-Different-Phenotype (%),U2OS; [2],67% and 78%
same,Population Apoptotic (%),U2OS; [3],66% and 57%
same,Population Healthy Nuclei (%),U2OS; [3],63% and 90%
same,Population Hoechst High Intensity Objects (%),U2OS; [3],0%
same,Population Membrane Permeable-Phenotype (%),U2OS; [3],4% and 2%
same,Population Mitochondria Different-Phenotype (%),U2OS; [3],0% and 1%
same,Population Mitotic Cells (%),U2OS; [3],33% and 42%
same,Population Normal (%),U2OS; [3],100%
same,Population Pyknosed Nuclei (%),U2OS; [3],15% and 6%
same,Population Tubulin-Different-Phenotype (%),U2OS; [3],62% and 89%
same,Population Apoptotic (%),U2OS; [4],66% and 31%
same,Population Fragmented Nuclei (%),U2OS; [4],1% and 3%
same,Population Healthy Nuclei (%),U2OS; [4],93% and 90%
same,Population Hoechst High Intensity Objects (%),U2OS; [4],0%
same,Population Membrane Permeable-Phenotype (%),U2OS; [4],5% and 0%
same,Population Mitochondria Different-Phenotype (%),U2OS; [4],0%
same,Population Mitotic Cells (%),U2OS; [4],33% and 68%
same,Population Normal (%),U2OS; [4],100%
same,Population Pyknosed Nuclei (%),U2OS; [4],5% and 6%
same,Population Tubulin-Different-Phenotype (%),U2OS; [4],72% and 79%
same,Population Apoptotic (%),U2OS; [5],60% and 43%
same,Population Healthy Nuclei (%),U2OS; [5],70% and 90%
same,Population Hoechst High Intensity Objects (%),U2OS; [5],0%
same,Population Membrane Permeable-Phenotype (%),U2OS; [5],2% and 1%
same,Population Mitochondria Different-Phenotype (%),U2OS; [5],2% and 0%
same,Population Mitotic Cells (%),U2OS; [5],40% and 56%
same,Population Normal (%),U2OS; [5],100%
same,Population Pyknosed Nuclei (%),U2OS; [5],10% and 7%
same,Population Tubulin-Different-Phenotype (%),U2OS; [5],65% and 90%
same,Population Apoptotic (%),U2OS; [6],23% and 69%
same,Population Fragmented Nuclei (%),U2OS; [6],7% and 2%
same,Population Healthy Nuclei (%),U2OS; [6],81% and 93%
same,Population Hoechst High Intensity Objects (%),U2OS; [6],0%
same,Population Membrane Permeable-Phenotype (%),U2OS; [6],0%
same,Population Mitochondria Different-Phenotype (%),U2OS; [6],0%
same,Population Mitotic Cells (%),U2OS; [6],76% and 30%
same,Population Normal (%),U2OS; [6],100% and 99%
same,Population Pyknosed Nuclei (%),U2OS; [6],10% and 4%
same,Population Tubulin-Different-Phenotype (%),U2OS; [6],83%
same,Population Apoptotic (%),Fibroblast; [1],43% and 32%
same,Population Fragmented Nuclei (%),Fibroblast; [1],7% and 12%
same,Population Healthy Nuclei (%),Fibroblast; [1],73% and 71%
same,Population Hoechst High Intensity Objects (%),Fibroblast; [1],0%
same,Population Membrane Permeable-Phenotype (%),Fibroblast; [1],5% and 3%
same,Population Mitochondria Different-Phenotype (%),Fibroblast; [1],1% and 2%
same,Population Mitotic Cells (%),Fibroblast; [1],56% and 67%
same,Population Normal (%),Fibroblast; [1],99% and 100%
same,Population Pyknosed Nuclei (%),Fibroblast; [1],19% and 15%
same,Population Tubulin-Different-Phenotype (%),Fibroblast; [1],6% and 5%
same,Total Cell Count,Fibroblast; [1],158 and 217
same,Population Apoptotic (%),Fibroblast; [2],38% and 50%
same,Population Fragmented Nuclei (%),Fibroblast; [2],8% and 16%
same,Population Healthy Nuclei (%),Fibroblast; [2],69%
same,Population Hoechst High Intensity Objects (%),Fibroblast; [2],0%
same,Population Membrane Permeable-Phenotype (%),Fibroblast; [2],9% and 5%
same,Population Mitochondria Different-Phenotype (%),Fibroblast; [2],2%
same,Population Mitotic Cells (%),Fibroblast; [2],61% and 50%
same,Population Normal (%),Fibroblast; [2],100%
same,Population Pyknosed Nuclei (%),Fibroblast; [2],22% and 13%
same,Population Tubulin-Different-Phenotype (%),Fibroblast; [2],22% and 16%
same,Total Cell Count,Fibroblast; [2],213 and 202
same,Population Apoptotic (%),Fibroblast; [3],59% and 44%
same,Population Fragmented Nuclei (%),Fibroblast; [3],19% and 15%
same,Population Healthy Nuclei (%),Fibroblast; [3],61% and 68%
same,Population Hoechst High Intensity Objects (%),Fibroblast; [3],0%
same,Population Membrane Permeable-Phenotype (%),Fibroblast; [3],4% and 6%
same,Population Mitochondria Different-Phenotype (%),Fibroblast; [3],1% and 2%
same,Population Mitotic Cells (%),Fibroblast; [3],40% and 55%
same,Population Normal (%),Fibroblast; [3],100%
same,Population Pyknosed Nuclei (%),Fibroblast; [3],19% and 16%
same,Population Tubulin-Different-Phenotype (%),Fibroblast; [3],12% and 10%
same,Total Cell Count,Fibroblast; [3],189 and 219
same,Population Apoptotic (%),Fibroblast; [4],46% and 65%
same,Population Fragmented Nuclei (%),Fibroblast; [4],10% and 18%
same,Population Healthy Nuclei (%),Fibroblast; [4],66% and 70%
same,Population Hoechst High Intensity Objects (%),Fibroblast; [4],0%
same,Population Membrane Permeable-Phenotype (%),Fibroblast; [4],6% and 4%
same,Population Mitochondria Different-Phenotype (%),Fibroblast; [4],0% and 2%
same,Population Mitotic Cells (%),Fibroblast; [4],53% and 34%
same,Population Normal (%),Fibroblast; [4],100%
same,Population Pyknosed Nuclei (%),Fibroblast; [4],22% and 11%
same,Population Tubulin-Different-Phenotype (%),Fibroblast; [4],19% and 12%
same,Total Cell Count,Fibroblast; [4],215 and 203
same,Population Apoptotic (%),Fibroblast; [5],75% and 63%
same,Population Fragmented Nuclei (%),Fibroblast; [5],13% and 16%
same,Population Healthy Nuclei (%),Fibroblast; [5],69% and 74%
same,Population Hoechst High Intensity Objects (%),Fibroblast; [5],0%
same,Population Membrane Permeable-Phenotype (%),Fibroblast; [5],4% and 7%
same,Population Mitochondria Different-Phenotype (%),Fibroblast; [5],0%
same,Population Mitotic Cells (%),Fibroblast; [5],25% and 36%
same,Population Normal (%),Fibroblast; [5],100% and 99%
same,Population Pyknosed Nuclei (%),Fibroblast; [5],16% and 9%
same,Population Tubulin-Different-Phenotype (%),Fibroblast; [5],4% and 6%
same,Total Cell Count,Fibroblast; [5],173 and 239
same,Population Apoptotic (%),Fibroblast; [6],66%
same,Population Fragmented Nuclei (%),Fibroblast; [6],9% and 16%
same,Population Healthy Nuclei (%),Fibroblast; [6],79% and 77%
same,Population Hoechst High Intensity Objects (%),Fibroblast; [6],0%
same,Population Membrane Permeable-Phenotype (%),Fibroblast; [6],9% and 1%
same,Population Mitochondria Different-Phenotype (%),Fibroblast; [6],0% and 1%
same,Population Mitotic Cells (%),Fibroblast; [6],33%
same,Population Normal (%),Fibroblast; [6],100%
same,Population Pyknosed Nuclei (%),Fibroblast; [6],10% and 6%
same,Population Tubulin-Different-Phenotype (%),Fibroblast; [6],11% and 4%
same,Total Cell Count,Fibroblast; [6],221 and 197
same,Population Apoptotic (%),HEK-293T; [1],56% and 45%
same,Population Fragmented Nuclei (%),HEK-293T; [1],2% and 4%
same,Population Healthy Nuclei (%),HEK-293T; [1],87% and 84%
same,Population Hoechst High Intensity Objects (%),HEK-293T; [1],7% and 8%
same,Population Membrane Permeable-Phenotype (%),HEK-293T; [1],2% and 3%
same,Population Mitochondria Different-Phenotype (%),HEK-293T; [1],23% and 12%
same,Population Mitotic Cells (%),HEK-293T; [1],43% and 54%
same,Population Normal (%),HEK-293T; [1],93% and 91%
same,Population Pyknosed Nuclei (%),HEK-293T; [1],10% and 11%
same,Population Tubulin-Different-Phenotype (%),HEK-293T; [1],55% and 46%
same,Total Cell Count,HEK-293T; [1],543 and 715
same,Population Apoptotic (%),HEK-293T; [2],49% and 44%
same,Population Fragmented Nuclei (%),HEK-293T; [2],3% and 4%
same,Population Healthy Nuclei (%),HEK-293T; [2],81% and 84%
same,Population Hoechst High Intensity Objects (%),HEK-293T; [2],7%
same,Population Membrane Permeable-Phenotype (%),HEK-293T; [2],2%
same,Population Mitochondria Different-Phenotype (%),HEK-293T; [2],28% and 21%
same,Population Mitotic Cells (%),HEK-293T; [2],50% and 55%
same,Population Normal (%),HEK-293T; [2],92%
same,Population Pyknosed Nuclei (%),HEK-293T; [2],14% and 11%
same,Population Tubulin-Different-Phenotype (%),HEK-293T; [2],66% and 52%
same,Total Cell Count,HEK-293T; [2],484 and 596
same,Population Apoptotic (%),HEK-293T; [3],43% and 39%
same,Population Fragmented Nuclei (%),HEK-293T; [3],3% and 5%
same,Population Healthy Nuclei (%),HEK-293T; [3],88% and 86%
same,Population Hoechst High Intensity Objects (%),HEK-293T; [3],6% and 9%
same,Population Membrane Permeable-Phenotype (%),HEK-293T; [3],2%
same,Population Mitochondria Different-Phenotype (%),HEK-293T; [3],4% and 6%
same,Population Mitotic Cells (%),HEK-293T; [3],56% and 60%
same,Population Normal (%),HEK-293T; [3],93% and 90%
same,Population Pyknosed Nuclei (%),HEK-293T; [3],7%
same,Population Tubulin-Different-Phenotype (%),HEK-293T; [3],33% and 30%
same,Total Cell Count,HEK-293T; [3],828 and 1052
same,Population Apoptotic (%),HEK-293T; [4],61% and 41%
same,Population Fragmented Nuclei (%),HEK-293T; [4],8% and 6%
same,Population Healthy Nuclei (%),HEK-293T; [4],82% and 85%
same,Population Hoechst High Intensity Objects (%),HEK-293T; [4],9% and 8%
same,Population Membrane Permeable-Phenotype (%),HEK-293T; [4],2%
same,Population Mitochondria Different-Phenotype (%),HEK-293T; [4],11% and 7%
same,Population Mitotic Cells (%),HEK-293T; [4],38% and 58%
same,Population Normal (%),HEK-293T; [4],90% and 91%
same,Population Pyknosed Nuclei (%),HEK-293T; [4],9% and 8%
same,Population Tubulin-Different-Phenotype (%),HEK-293T; [4],38% and 32%
same,Total Cell Count,HEK-293T; [4],722 and 835
same,Population Apoptotic (%),HEK-293T; [5],8% and 9%
same,Population Fragmented Nuclei (%),HEK-293T; [5],11%
same,Population Healthy Nuclei (%),HEK-293T; [5],85%
same,Population Hoechst High Intensity Objects (%),HEK-293T; [5],9%
same,Population Membrane Permeable-Phenotype (%),HEK-293T; [5],5% and 4%
same,Population Mitochondria Different-Phenotype (%),HEK-293T; [5],0%
same,Population Mitotic Cells (%),HEK-293T; [5],91% and 90%
same,Population Normal (%),HEK-293T; [5],90%
same,Population Pyknosed Nuclei (%),HEK-293T; [5],3%
same,Population Tubulin-Different-Phenotype (%),HEK-293T; [5],14% and 12%
same,Total Cell Count,HEK-293T; [5],2070 and 2556
same,Population Apoptotic (%),HEK-293T; [6],26% and 21%
same,Population Fragmented Nuclei (%),HEK-293T; [6],11% and 12%
same,Population Healthy Nuclei (%),HEK-293T; [6],84%
same,Population Hoechst High Intensity Objects (%),HEK-293T; [6],7% and 8%
same,Population Membrane Permeable-Phenotype (%),HEK-293T; [6],4% and 6%
same,Population Mitochondria Different-Phenotype (%),HEK-293T; [6],1%
same,Population Mitotic Cells (%),HEK-293T; [6],73% and 78%
same,Population Normal (%),HEK-293T; [6],92% and 91%
same,Population Pyknosed Nuclei (%),HEK-293T; [6],4% and 3%
same,Population Tubulin-Different-Phenotype (%),HEK-293T; [6],23% and 19%
same,Total Cell Count,HEK-293T; [6],1542 and 1838
